pEC50: −log10 of the molar value. Converted amounts (≈) assume the structure as drawn.
Experiments:
[1] = test system: A-375; assay: Cytotoxicity against human A-375 cells assessed as reduction in cell viability incubated for 72 hrs by SRB assay; type: toxicity, cell-based
[2] = test system: HT-29; assay: Cytotoxicity against human HT-29 cells assessed as reduction in cell viability incubated for 72 hrs by SRB assay; type: toxicity, cell-based
[3] = test system: Mycolicibacterium smegmatis; assay: Antibacterial activity against Mycobacterium smegmatis mc2 155 expressing tomato RFP assessed as bacterial growth inhibition incubated for 3 days in 7H9 medium by RFP fluorescence based broth microdilution method; type: functional; settings: mc2 155, 72 h, time 3 day
Summary of the method: (§1)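 Broth microdilution in 7H9 with 10 % ADS and 0.05 % Tween 80. Twofold nine-point dilution series. Inoculum 5 x 10⁵ cells/mL taken from a mid-log preculture. Incubation at 37 °C, 3 days for M. smegmatis and M. abscessus, 5 days for M. intracellulare. Read-out by RFP fluorescence (ex 544/em 590 nm). Controls were 1 % DMSO and 100 μM amikacin. MIC₉₀ from duplicates, averaged.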

[4] = test system: HeLa; assay: Cytotoxicity against human HeLa cells assessed as reduction in cell viability incubated for 72 hrs by SRB assay; type: toxicity, cell-based
[5] = test system: Mycobacteroides abscessus; assay: Antibacterial activity against Mycobacterium abscessus ATCC 19977 expressing tomato RFP infected in human THP-1 cells assessed as bacterial growth inhibition incubated for 4 days in RPMI medium by RFP fluorescence based assay; type: functional; settings: ATCC 19977, 96 h, time 4 day
Summary of the method: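 RFP M. abscessus washed, moved into RPMI, filtered through 5 µm and opsonised with 10 % human serum for 30 min. THP-1 cells infected at MOI 5:1 with PMA 40 ng/mL for 4 h at 37 °C, then washed. Infected cells (1x10⁵/well) given a ten-point twofold series. Incubated 4 days at 37 °C, 5 % CO₂. Cells PFA-fixed and DAPI-stained. RFP quantified by imaging. Controls were DMSO and 1.5 µM bedaquiline. Duplicate.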

[6] = test system: Mycobacteroides abscessus; assay: Antibacterial activity against Mycobacterium abscessus ATCC 19977 expressing tomato RFP assessed as bacterial growth inhibition incubated for 3 days in MHII medium by RFP fluorescence based broth microdilution method; type: functional; settings: ATCC 19977, 72 h, time 3 day
Summary of the method: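 Broth microdilution in MHII broth with 0.05 % Tween 80, against the RFP-expressing strain. Twofold nine-point dilution series. Inoculum 5 x 10⁵ cells/mL from a mid-log preculture. Incubated 3 days at 37 °C. Read-out by RFP fluorescence (ex 544/em 590 nm). Controls were 1 % DMSO and 100 μM amikacin. MIC₉₀ from duplicates, averaged.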

[7] = (§2) Cytotoxicity against mouse NIH3T3 cells assessed as reduction in cell viability incubated for 72 hrs by SRB assay; type: toxicity, cell-based; settings: mouse, NIH3T3 cells
[8] = test system: HEK293; assay: Cytotoxicity against HEK293 cells assessed as reduction in cell viability incubated for 72 hrs by SRB assay; type: toxicity, cell-based, Homo sapiens
[9] = test system: Mycobacteroides abscessus; assay: Antibacterial activity against Mycobacterium abscessus Bamboo harboring inactive clarithromycin-sensitive erm41 C28 sequevar assessed as bacterial growth inhibition incubated for 3 days in 7H9 medium by optical density based method; type: functional; settings: 72 h, time 3 day
[10] = test system: MCF7; assay: Cytotoxicity against human MCF7 cells assessed as reduction in cell viability incubated for 72 hrs by SRB assay; type: toxicity, cell-based
[11] = test system: Mycobacterium tuberculosis; assay: Antibacterial activity against Mycobacterium tuberculosis H37Rv ATCC 27294 assessed as bacterial growth inhibition incubated for 7 days in 7H9 medium by optical density based microplate reader analysis; type: functional; settings: H37Rv ATCC 27294, 168 h, time 7 day
Summary of the method: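 Compounds serially diluted in flat-bottom 96-well plates. Mid-log culture mixed in to a final OD₆₀₀ of 0.05. Sealed plates incubated in humidified boxes at 37 °C for 7 days with shaking at 80 rpm. Turbidity read at 600 nm. MIC₉₀ taken from dose–response curves. Two biological replicates, averaged.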

[12] = test system: Mycobacteroides abscessus; assay: Antibacterial activity against Mycobacterium abscessus ATCC 19977 expressing tomato RFP assessed as bacterial growth inhibition incubated for 3 days in 7H9 medium by RFP fluorescence based broth microdilution method; type: functional; settings: ATCC 19977, 72 h, time 3 day; summary of the method: as §1
[13] = Kinetic solubility of compound in PBS at 0.78 to 500 uM measured immediately by nephelometric method; type: physicochemical; settings: buffer, dose 0.78-500 µM
Summary of the method: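 DMSO stocks prediluted in DMSO, then diluted 1:50 into PBS (2 % DMSO final) and read immediately by nephelometry at 0.78–500 μM; blank-corrected data fitted by segmental regression; quadruplicates from one stock.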

[14] = test system: A2780; assay: Cytotoxicity against human A2780 cells assessed as reduction in cell viability incubated for 72 hrs by SRB assay; type: toxicity, cell-based
[15] = test system: Mycobacterium intracellulare; assay: Antibacterial activity against Mycobacterium intracellulare ATCC 35761 expressing tomato RFP assessed as bacterial growth inhibition incubated for 5 days in 7H9 medium by RFP fluorescence based broth microdilution method; type: functional; settings: ATCC 35761, 120 h, time 5 day; summary of the method: as §1
[16] = test system: Mycobacteroides abscessus; assay: Antibacterial activity against MMV688845-resistant Mycobacterium abscessus Bamboo 845R-2.1 harboring rpoB/beta subunit P473L mutation assessed as bacterial growth inhibition incubated for 3 days by optical density based analysis; type: functional; settings: Bamboo 845R-2.1, 72 h, time 3 day
Summary of the method: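 Tenfold-point twofold dilution series in 7H9, final DMSO 1 %. Final ranges typically 50–0.098 or 6.25–0.012 μM. Mid-log culture added to an initial OD₆₀₀ of 0.05 (5*10⁶ CFU/mL). Incubated 3 days at 37 °C with shaking at 110 rpm. Growth taken as OD₆₀₀ on day 3 minus day 0, as % of drug-free wells. MIC₉₀ read visually from the curves. Clarithromycin as control. Two biological replicates, averaged.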

[17] = test system: Mycobacteroides abscessus; assay: Bactericidal activity against Mycobacterium abscessus ATCC 19977 assessed as reduction in viable bacteria at 3.13 uM incubated for 4 days by microplate dilution assay relative to control; type: functional; settings: time 4 day
Summary of the method: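 After 4 days in the microplate dilution assay, 10 µl samples (undiluted or 1:100) were plated on 7H10 with glycerol, ADS and 400 µg/mL hygromycin. Colonies counted after 4 days at 37 °C. Done in triplicate. CFU/mL compared with the inoculum counted before incubation.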

[18] = test system: Mycobacteroides abscessus; assay: Bactericidal activity against Mycobacterium abscessus ATCC 19977 assessed as reduction in viable bacteria at 6.25 uM incubated for 4 days by microplate dilution assay relative to control; type: functional; settings: time 4 day
[19] = test system: NIH3T3; assay: as §2; type: toxicity, cell-based; settings: nih3t3

Structure (SMILES): O=C(N[C@H](Cc1ccccc1)C(=O)Nc1ccccc1N1CCSCC1)c1ccccc1F
- pEC50 [1]: 4.73
- pEC50 [2]: < 4.52
- MIC90 [3]: 3.13 µM (≈ 1.45 µg/mL)
- pEC50 [4]: < 4.52
- MIC50 [5]: 12.5 µM (≈ 5.79 µg/mL)
- MIC90 [5]: > 100 µM
- MIC90 [6]: 50 µM (≈ 23.2 µg/mL)
- EC50 at 72 h [7]: > 30 µM
- pEC50 [8]: 5.20
- MIC50 [9]: 3 µM (≈ 1.39 µg/mL)
- MIC90 [9]: 18 µM (≈ 8.34 µg/mL)
- pEC50 [10]: 4.87
- MIC90 [11]: 6.25 µM (≈ 2.9 µg/mL)
- MIC90 [12]: 12.5 µM (≈ 5.79 µg/mL)
- Kinetic_solubility [13]: 28 µM
- pEC50 [14]: 4.83
- MIC90 [15]: 0.78 µM (≈ 0.362 µg/mL)

Structure (SMILES): O=C(N[C@H](Cc1ccc(O)cc1)C(=O)Nc1cc(F)ccc1N1CCS(=O)(=O)CC1)c1ccccc1F
- pEC50 [1]: < 4.52
- pEC50 [2]: < 4.52
- MIC90 [3]: 6.25 µM (≈ 3.31 µg/mL)
- pEC50 [4]: < 4.52
- MIC50 [5]: 3.13 µM (≈ 1.66 µg/mL)
- MIC90 [5]: 25 µM (≈ 13.2 µg/mL)
- MIC90 [6]: 6.25 µM (≈ 3.31 µg/mL)
- EC50 at 72 h [7]: > 30 µM
- pEC50 [8]: < 4.52
- MIC50 [9]: 1.1 µM (≈ 0.583 µg/mL)
- MIC90 [9]: 13 µM (≈ 6.88 µg/mL)
- pEC50 [10]: < 4.52
- MIC90 [11]: 0.78 µM (≈ 0.413 µg/mL)
- MIC90 [12]: 6.25 µM (≈ 3.31 µg/mL)
- Kinetic_solubility [13]: 158 µM
- pEC50 [14]: < 4.52
- MIC90 [15]: 0.2 µM (≈ 0.106 µg/mL)

Structure (SMILES): O=C(N[C@H](Cc1ccccc1)C(=O)Nc1ccccc1N1CC[S+]([O-])CC1)c1cccs1
- pEC50 [1]: < 4.52
- MIC90 [16]: > 100 µM
- pEC50 [2]: < 4.52
- MIC90 [3]: 1.56 µM (≈ 0.729 µg/mL)
- Activity [17]: 58%
- pEC50 [4]: < 4.52
- MIC50 [5]: 3.13 µM (≈ 1.46 µg/mL)
- MIC90 [5]: 25 µM (≈ 11.7 µg/mL)
- MIC90 [6]: 6.25 µM (≈ 2.92 µg/mL)
- EC50 at 72 h [7]: > 30 µM
- pEC50 [8]: < 4.52
- MIC50 [9]: 0.33 µM (≈ 0.154 µg/mL)
- MIC90 [9]: 2 µM (≈ 0.935 µg/mL)
- pEC50 [10]: < 4.52
- MIC90 [11]: 0.4 µM (≈ 0.187 µg/mL)
- MIC90 [12]: 3.13 µM (≈ 1.46 µg/mL)
- Activity [18]: 99%
- Kinetic_solubility [13]: 271 µM
- pEC50 [14]: < 4.52
- MIC90 [15]: 0.1 µM (≈ 0.0468 µg/mL)

Structure (SMILES): CO[C@H]1/C=C/O[C@@]2(C)Oc3c(C)c(O)c4c(c3C2=O)C2=NC3(CCN(CC(C)C)CC3)NC2=C(NC(=O)/C(C)=C\C=C\[C@H](C)[C@H](O)[C@@H](C)[C@@H](O)[C@@H](C)[C@H](OC(C)=O)[C@@H]1C)C4=O [RIFABUTIN]
- MIC90 [16]: 1.1 µM (≈ 0.932 µg/mL)
- MIC90 [9]: 3 µM (≈ 2.54 µg/mL)

Structure (SMILES): O=C(N[C@H](Cc1ccccc1)C(=O)Nc1cc(F)ccc1N1CCS(=O)(=O)CC1)c1ccccc1F
- pEC50 [1]: < 4.52
- pEC50 [2]: < 4.52
- MIC90 [3]: 1.56 µM (≈ 0.801 µg/mL)
- pEC50 [4]: < 4.52
- MIC50 [5]: 0.39 µM (≈ 0.2 µg/mL)
- MIC90 [5]: 3.13 µM (≈ 1.61 µg/mL)
- MIC90 [6]: 3.13 µM (≈ 1.61 µg/mL)
- pEC50 [19]: 4.62
- pEC50 [8]: < 4.52
- MIC50 [9]: 0.4 µM (≈ 0.205 µg/mL)
- MIC90 [9]: 4.5 µM (≈ 2.31 µg/mL)
- pEC50 [10]: 4.59
- MIC90 [11]: 0.78 µM (≈ 0.401 µg/mL)
- MIC90 [12]: 3.13 µM (≈ 1.61 µg/mL)
- Kinetic_solubility [13]: 32 µM
- pEC50 [14]: 4.63
- MIC90 [15]: 0.1 µM (≈ 0.0514 µg/mL)

Structure (SMILES): O=C(N[C@H](Cc1ccccc1)C(=O)Nc1ccccc1N1CCSCC1)c1cccs1
- pEC50 [1]: < 4.52
- pEC50 [2]: < 4.52
- MIC90 [3]: 3.13 µM (≈ 1.41 µg/mL)
- pEC50 [4]: < 4.52
- MIC50 [5]: 12.5 µM (≈ 5.65 µg/mL)
- MIC90 [5]: > 100 µM
- MIC90 [6]: 50 µM (≈ 22.6 µg/mL)
- EC50 at 72 h [7]: > 30 µM
- pEC50 [8]: 4.72
- MIC50 [9]: 2.5 µM (≈ 1.13 µg/mL)
- MIC90 [9]: 14 µM (≈ 6.32 µg/mL)
- pEC50 [10]: 4.79
- MIC90 [11]: 6.25 µM (≈ 2.82 µg/mL)
- MIC90 [12]: 12.5 µM (≈ 5.65 µg/mL)
- Kinetic_solubility [13]: 34 µM
- pEC50 [14]: 4.70
- MIC90 [15]: 0.78 µM (≈ 0.352 µg/mL)

— ChEMBL document CHEMBL5344415, “Synthesis and Characterization of Phenylalanine Amides Active against Mycobacterium abscessus and Other Mycobacteria” (J Med Chem, 2023)
